Screening results from PubChem BioAssay.
The list is not random: actives were taken first. Their share in the collection is about 4.6%.
NLRP3 yeast inh: NALP3 inhibition in yeast | Yeast reconstituted NLRP3/ASC/caspase-1, beta-gal luminescence, 24 h | inhibition, % at 10 µM | 0.39% of 330,000 active | AID 2825;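 active = inhibition of 50% or more; inactive = inhibition below 50%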
DSG3 Ab inh: human desmoglein-3 autoantibody binding inhibition; P32926; DSG3-coupled beads, scFv-anti-DSG3-GFP binding, flow cytometry; stronger effect = lower value; binding (percent of control), % at 10 µM; 0.48% of 310,000 active;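 active = binding more than 3 SD below its plate's average and above zero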;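 note: hits lower antibody fragment binding to DSG3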
PolyA inh: inhibitors of polyadenylation in S. cerevisiae; S. cerevisiae SKY197-pL101 polyadenylation reporter, beta-gal luminescence; efflux-impaired pdr1/pdr3 knockout yeast; score 100 = 6 SD above DMSO; activity score, % at 12 µM; 0.02% of 300,000 active; AID 1875;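 active = lowest replicate activity score at least 50, where 100 means six control SD above control mean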;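 note: yeast exposed to compound for 9 h at 30 °C; higher score means more reporter readthrough which indicates perturbed polyadenylation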
Arrestin-AP2 inh: blocks beta-arrestin peptide binding to AP2 adaptin | FITC-arrestin peptide / GST-AP2 beads, flow cytometry; AP2 beta2 appendage carries R879A mutation | AID 504490 | inhibition, % at 10 µM | 0.31% of 340,000 active;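 active = inhibition above a set limit, near 3 SD of compounds lacking own fluorescence, cut at about 54% in these data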
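Assay system: GST-AP2 R879A bound to glutathione beads, E. coli-expressed; Medium: PBS with 0.05% Tween 20 and 0.1% BSA; Also added: fluorescein-tagged arrestin peptide at 50 nM final; Timing: 12 min plus 1 h, RT; Measured by: flow cytometry, FL1 (488/535 nm); Evaluation: percent drop in bead-associated FITC signal.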
ALR H2O2 inh: inhibitors of human sulfhydryl oxidase ALR | P55789 | purified ALR, DTT oxidation, H2O2 HRP-luminol luminescence | inhibition, % (test concentration not listed) | 3.8% of 290,000 active;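 active = mean replicate inhibition above about 79%, with every replicate also reaching it, limit read from the data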
Target sequence (P55789 whole entry, looked up): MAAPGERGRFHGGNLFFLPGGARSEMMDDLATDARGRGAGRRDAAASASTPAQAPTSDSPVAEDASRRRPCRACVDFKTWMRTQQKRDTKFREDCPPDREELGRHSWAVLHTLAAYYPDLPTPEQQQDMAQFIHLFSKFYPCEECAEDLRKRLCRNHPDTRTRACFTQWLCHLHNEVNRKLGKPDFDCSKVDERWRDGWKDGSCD
NALP1 yeast inh: NALP1 inhibition | S. cerevisiae NALP1/ASC/caspase-1 growth, X-gal OD620, 72 h | inhibition, % at 10 µM | 0.61% of 280,000 active | AID 2071; in the data active = inhibition mostly above about 24%, no sharp cut-off; inactive = mostly below about 32%
Hits are given with their value; – = inactive; ? = inconclusive; · = not tested or not shown.

SMILES	NLRP3 yeast inh	DSG3 Ab inh	PolyA inh	Arrestin-AP2 inh	ALR H2O2 inh	NALP1 yeast inh
N#C/C(=C\c1ccc(N2CCCCC2)o1)C(N)=O	–	–	–	–	90	–
COc1ccc(N(CC(=O)Nc2ccc(OC)c(Cl)c2)S(=O)(=O)c2c(C)noc2C)cc1	–	–	–	–	–	–
O=c1[nH]c2ccc(NCc3ccccc3OCc3ccc(Cl)cc3)cc2[nH]1	–	–	–	–	–	–
Cc1ccsc1C(=O)Nc1ccc(O)c(-c2nc3ccccc3s2)c1	–	–	–	–	–	–
COc1ccc(NC(=O)c2nnn(CC(=O)Nc3ccc4c(c3)OCO4)c2N)c(OC)c1	–	–	–	–	–	–
NS(=O)(=O)c1ccc(CCNC(=O)C2CC(=O)N(Cc3ccccc3Cl)C2)cc1 (stereo not given)	–	–	·	–	–	·
CSc1ccc(/C=C2/C(=N)N3N=C(CC(=O)N4CCCC4)SC3=NC2=O)cc1	–	–	–	–	–	–
O=C(NC1CCC(O)CC1)c1ccc(-c2ccc(Cl)cc2)o1 (stereo not given)	–	–	–	–	–	·
COC(=O)C1=CCCCC(O)=C1C(=O)OC	·	–	·	·	·	·
CN(C)c1ccc(NC(=O)C2C3C=CC(C3)C2C(=O)O)cc1 (stereo not given)	–	–	–	–	99.2	–
O=[N+]([O-])c1ccc2[nH]c(O)c(N=NC3CCS(=O)(=O)C3)c2c1 (stereo not given)	–	84.9	?	–	–	·
Cc1cc(C(=O)NNc2ccccc2F)no1	–	–	–	–	98.8	–
Cc1ccn2cc(-c3cccc(NS(C)(=O)=O)c3)nc2c1	–	–	–	–	97	–
CC(C)Oc1ccc(S(=O)(=O)N2CCOCC2)cc1NC(=O)C1=NN(c2ccccc2)C(=O)CC1	–	–	·	–	·	·
COc1ccc(CCNC(=O)CS(=O)Cc2nc(-c3ccccc3Cl)oc2C)cc1OC (stereo not given)	–	–	–	–	98	–
Cc1cc(C)c2nc(NC(=O)CN3C(=O)NC4(CCCC4)C3=O)sc2c1	–	–	–	–	·	·
COc1cc(/C=N/NC(=O)C2COc3ccccc3O2)ccc1O (stereo not given)	–	–	–	–	99.1	–
CN(CCOC(=O)c1cccc(Br)c1)C(C)(C)C	–	–	–	–	–	27.6
O=C(Nc1ccc(F)c(Cl)c1)c1ccc2c(c1)OCO2	–	–	–	–	–	–
O=C(O)c1ccccc1-c1ccccc1C(=O)Nc1ccc2c(c1)CCC2	–	–	–	–	–	–
COc1cc(C(=O)c2ccccc2)c(OC)cc1C(=O)Nc1ccc(O)cc1	–	–	–	–	100	–
CCOCCn1c(=O)c2c(nc3n2CCCN3CCc2ccccc2)n(C)c1=O	–	?	–	–	–	–
O=S(=O)(c1ccc(SCc2c(F)cccc2Cl)nc1)N1CCCC1	·	–	·	·	·	·
CCOC(=O)c1ccc(NC(=O)C2CCN(S(=O)(=O)c3c(C)nn(C)c3C)CC2)cc1	–	–	–	–	98	–
O=C(NCCc1ccc(Cl)cc1)c1ccc(S(=O)(=O)N2CCCC2)cc1	–	–	–	–	–	·
SMILES	NLRP3 yeast inh	DSG3 Ab inh	PolyA inh	Arrestin-AP2 inh	ALR H2O2 inh	NALP1 yeast inh
CCC(c1nnnn1Cc1ccc2c(c1)OCO2)N1CCN(c2ccccc2)CC1 (stereo not given)	–	–	–	–	90	–
COc1cccc(N2CCN(C(=O)c3ccc(=O)oc3)CC2C)c1 (stereo not given)	–	–	–	–	·	40.5
[O-]C1=N[N+](=C(c2ccccc2)c2ccccc2)C1	·	–	·	–	·	·
Cc1cc(C)cc(N(CC(=O)N2CCN(Cc3ccccc3)CC2)S(=O)(=O)c2c(C)noc2C)c1	–	–	–	–	96	–
COc1ccc(NC(=O)CCNS(=O)(=O)c2ccccc2F)cc1S(N)(=O)=O	–	·	–	–	–	–
COc1ccc(N2CCN(c3ccc4nnc(CCC(=O)Nc5ccc(C)cc5)n4n3)CC2)cc1	–	–	–	–	91.7	–
COC(=O)c1ccccc1SC1CC(=O)N(c2ccccc2)C1=O (stereo not given)	–	–	–	–	–	78
CC(C)=CCN1CCN(Cc2c[nH]c3ccccc23)CC1CCO (stereo not given)	–	–	–	–	–	–
CN(C(=O)c1cccc(Br)c1)C1CCS(=O)(=O)C1 (stereo not given)	–	–	–	–	–	·
O=C(NNC(=S)Nc1ccc(C(=O)O)c(O)c1)c1ccncc1	·	–	·	–	·	·
COc1ccc(C2CCc3cc4c(cc3C2=NOC(C)=O)OCO4)cc1OC (stereo not given)	·	–	·	·	·	·
COc1cc(C(C(=O)NCc2ccccc2)N(C(=O)c2snc(C(N)=O)c2N)C2CCCC2)cc(OC)c1OC (stereo not given)	–	–	–	–	–	–
Nc1c(-c2ccc(Cl)cc2)cnn1-c1cccc([N+](=O)[O-])c1	–	–	–	–	–	–
O=C(/C=C/C(=O)N1CCc2ccccc2C1)N1CCc2ccccc2C1	–	–	–	–	85	–
Cc1cc(O)c(C=O)c2c1C(=O)Oc1c(CO)c(O)c3c(c1O2)C(O)OC3=O (stereo not given)	–	·	·	–	99	–
O=C(C1CCN(S(=O)(=O)c2cccc3cccnc23)CC1)N1CCN(C2CCCC2)CC1	–	–	–	–	82.2	–
COc1ccc(-c2csc(NC(=S)NC(=O)/C=C/c3ccco3)n2)cc1OC	·	–	–	–	–	–
Cc1ccc(NC(=O)CC2NCCNC2=O)cc1 (stereo not given)	–	–	–	–	–	–
Cc1cccc(NC(=O)CSc2nc(=O)n(CCCN3CCOCC3)c3c2CCCC3)c1	–	–	–	–	97.6	·
CCOC(=O)c1ccc(S(=O)(=O)N2CCN(C3CC(=O)N(c4ccccc4C(F)(F)F)C3=O)CC2)cc1 (stereo not given)	–	–	·	–	·	·
CCCNC(=O)Cn1c(=O)/c(=C/c2ccc(-c3ccc([N+](=O)[O-])cc3)o2)s/c1=C\C(=O)C(C)(C)C	·	·	·	–	·	·
Cc1ccccc1C(=O)Nc1ccccc1	–	–	–	–	–	31
COc1ccc(C2Nc3ccccc3NC3=C2C(=O)CC(C)(C)C3)cc1 (stereo not given)	–	–	–	–	–	–
CC(C)NC(=O)c1ccc2c3n(nc2c1)-c1ccc(Cl)cc1CO3	–	–	–	–	–	–
CSCCC(NC(=O)c1ccccc1Br)C(=O)NCC(c1ccco1)N1CCCCC1 (stereo not given)	–	–	–	–	–	·
SMILES	NLRP3 yeast inh	DSG3 Ab inh	PolyA inh	Arrestin-AP2 inh	ALR H2O2 inh	NALP1 yeast inh
O=C(c1cc(S(=O)(=O)N2CCCCC2)ccc1F)N1CCCCC1	–	–	–	–	83	–
CC(Sc1ccc(Cl)cc1)C(=O)NNC(=O)c1ccco1 (stereo not given)	–	–	·	–	–	·
NS(=O)(=O)c1ccc(N2C(=O)CCCC2=O)cc1	·	–	·	·	·	·
Cn1cnc([N+](=O)[O-])c1Sc1ccc(Br)cc1	–	–	–	–	98	–
CCN(CC)c1ccc(NC(=O)CN2C(=O)CC(C)(C)S(=O)(=O)c3ccccc32)c(C)c1	–	–	–	–	99.4	–
Cc1ccc(NC2CCCN(C(=O)CCc3ccncc3)C2)cc1C (stereo not given)	–	–	–	–	98.3	–
